This passage reports MIC results from ChEMBL document CHEMBL1122831, “Synthesis and structure-activity relationships of novel arylfluoroquinolone antibacterial agents” (1985).

In brackets after ≈: the same amount, converted by molar mass.

What all share (type): functional
Test [1] deals with Staphylococcus epidermidis. Nature of the test: Minimum inhibition concentration in vitro determined against Staphylococcus epidermidis 3519. Summed up:
(§1)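 Agar dilution on brain-heart infusion (BHI) agar with twofold dilutions from a 2000 µg/mL stock, giving final test concentrations of 200-0.005 µg/mL. Organisms were grown overnight in BHI broth at 36 °C, and about 10⁴ organisms were inoculated per plate. Plates were incubated 18 h at 36 °C. MIC was the lowest concentration with no visible growth.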

For another test, the system named is Escherichia coli. Nature of the test: Minimum inhibition concentration in vitro determined against Escherichia coli juhl. Conditions: Escherichia coli; read-out: MIC. In outline: as §1
The subject of another test is Klebsiella aerogenes. Nature of the test: Minimum inhibition concentration in vitro determined against Enterobacteri aerogenes ATCC 13048. Summed up: as §1
The next test deals with Acinetobacter. Nature of the test: Minimum inhibition concentration in vitro determined against Acinetobacter sp CMX669. In outline: as §1
Test [2] relates to Pseudomonas aeruginosa. Nature of the test: Minimum inhibition concentration in vitro determined against Pseudomona aeruginosa K799/WT. Summed up:
as §1

The test system of another test is Streptococcus pyogenes. Nature of the test: Minimum inhibition concentration in vitro determined against Streptococcus pyogenes 930. Summed up:
as §1

The test system of test [3] is Staphylococcus aureus. Nature of the test: Minimum inhibition concentration in vitro determined against Staphylococcus aureus CMX 686B. Summed up:
as §1

Another test concerns Klebsiella pneumoniae. Nature of the test: Minimum inhibition concentration in vitro determined against Klebsiella pneumoniae 8045. Summed up: as §1
The test system of another test is Enterococcus faecium. Nature of the test: Minimum inhibition concentration in vitro determined against Streptococcus faecium ATCC 8043. In outline: as §1
Test [4] relates to Staphylococcus aureus. Nature of the test: Minimum inhibition concentration in vitro determined against Staphylococcus aureus ATCC 6538P. In outline:
as §1

In test [5] the test system is Pseudomonas aeruginosa. Nature of the test: Minimum inhibition concentration in vitro determined against Pseudomona aeruginosa 5007. Summed up:
as §1

What is called MIC is the smallest concentration in the dilution series that meets the test's criterion for growth inhibition.

With `CN1CCN(c2cc3c(cc2F)c(=O)c(C(=O)O)cn3-c2ccc(O)cc2)CC1`, the MIC in test [1] is 0.2 µg/mL (≈ 0.503 µM); in the test with Escherichia coli, 0.1 µg/mL (≈ 0.252 µM); in the test on Klebsiella aerogenes it was 0.2 µg/mL (≈ 0.503 µM); with Acinetobacter, 0.39 µg/mL (≈ 0.981 µM); with Pseudomonas aeruginosa [2], 0.39 µg/mL (≈ 0.981 µM); with Streptococcus pyogenes it was 0.2 µg/mL (≈ 0.503 µM). The MIC with Staphylococcus aureus [3] was determined as 0.1 µg/mL (≈ 0.252 µM); in the test on Klebsiella pneumoniae, 0.05 µg/mL (≈ 0.126 µM); with Enterococcus faecium, 0.39 µg/mL (≈ 0.981 µM); in the test on Staphylococcus aureus [4] it was 0.05 µg/mL (≈ 0.126 µM); in the test with Pseudomonas aeruginosa [5] it was 0.39 µg/mL (≈ 0.981 µM).
For the molecule `O=C(O)c1cn(-c2ccc(F)cc2)c2cc(N3CCSCC3)c(F)cc2c1=O`, the MIC in test [1] stood at 0.1 µg/mL (≈ 0.248 µM); in the test with Escherichia coli it was 0.78 µg/mL (≈ 1.94 µM); against Klebsiella aerogenes, 0.78 µg/mL (≈ 1.94 µM); with Acinetobacter it was 0.78 µg/mL (≈ 1.94 µM); in the test on Pseudomonas aeruginosa [2], 3.1 µg/mL (≈ 7.7 µM); in the test with Streptococcus pyogenes, 0.78 µg/mL (≈ 1.94 µM). Also, the MIC with Staphylococcus aureus [3] was 0.05 µg/mL (≈ 0.124 µM); with Klebsiella pneumoniae, 0.39 µg/mL (≈ 0.969 µM); with Enterococcus faecium it was 0.78 µg/mL (≈ 1.94 µM); against Staphylococcus aureus [4] it was 0.05 µg/mL (≈ 0.124 µM); against Pseudomonas aeruginosa [5], 3.1 µg/mL (≈ 7.7 µM).
Take `O=C(O)c1cn(-c2ccc(F)cc2)c2cc(N3CCC(O)C3)c(F)cc2c1=O` (stereo not drawn): the MIC in test [1] was 0.2 µg/mL (≈ 0.518 µM); in the test with Escherichia coli it was 0.2 µg/mL (≈ 0.518 µM); against Klebsiella aerogenes, 0.78 µg/mL (≈ 2.02 µM); against Acinetobacter, 0.39 µg/mL (≈ 1.01 µM); in the test on Pseudomonas aeruginosa [2], 3.1 µg/mL (≈ 8.02 µM); against Streptococcus pyogenes, 1.56 µg/mL (≈ 4.04 µM). In addition, the MIC is < 0.1 µg/mL with Staphylococcus aureus [3]; 0.2 µg/mL (≈ 0.518 µM) with Klebsiella pneumoniae; 1.56 µg/mL (≈ 4.04 µM) in the test with Enterococcus faecium; < 0.1 µg/mL with Staphylococcus aureus [4]; 3.1 µg/mL (≈ 8.02 µM) in the test with Pseudomonas aeruginosa [5].
For `CN1CCN(c2cc3c(cc2F)c(=O)c(C(=O)O)cn3-c2ccc(Cl)cc2)CC1`, the MIC in test [1] is 1.56 µg/mL (≈ 3.75 µM); in the test with Escherichia coli, 1.56 µg/mL (≈ 3.75 µM); in the test with Klebsiella aerogenes, 1.56 µg/mL (≈ 3.75 µM); against Acinetobacter, 1.56 µg/mL (≈ 3.75 µM); with Pseudomonas aeruginosa [2], 6.2 µg/mL (≈ 14.9 µM); against Streptococcus pyogenes, 12.5 µg/mL (≈ 30.1 µM). In addition, the MIC was found to be 1.56 µg/mL (≈ 3.75 µM) against Staphylococcus aureus [3]; 0.78 µg/mL (≈ 1.88 µM) against Klebsiella pneumoniae; 100 µg/mL (≈ 240 µM) with Enterococcus faecium; 1.56 µg/mL (≈ 3.75 µM) against Staphylococcus aureus [4]; 12.5 µg/mL (≈ 30.1 µM) against Pseudomonas aeruginosa [5].
Regarding `Cc1ccc(-n2cc(C(=O)O)c(=O)c3cc(F)c(N4CCN(C)CC4)cc32)cc1`, the MIC in test [1] came to 3.1 µg/mL (≈ 7.84 µM); with Escherichia coli it was 1.56 µg/mL (≈ 3.95 µM); against Klebsiella aerogenes, 3.1 µg/mL (≈ 7.84 µM); with Acinetobacter, 1.56 µg/mL (≈ 3.95 µM); against Pseudomonas aeruginosa [2], 12.5 µg/mL (≈ 31.6 µM); in the test with Streptococcus pyogenes, 12.5 µg/mL (≈ 31.6 µM). Moreover, the MIC in the test with Staphylococcus aureus [3] worked out at 1.56 µg/mL (≈ 3.95 µM); in the test with Klebsiella pneumoniae, 0.78 µg/mL (≈ 1.97 µM); against Enterococcus faecium, 50 µg/mL (≈ 126 µM); with Staphylococcus aureus [4], 1.56 µg/mL (≈ 3.95 µM); against Pseudomonas aeruginosa [5] it was 12.5 µg/mL (≈ 31.6 µM).
As for `CN1CCN(c2cc3c(cc2F)c(=O)c(C(=O)O)cn3-c2cccc(F)c2)CC1`, the MIC in [1] turned out to be 12.5 µg/mL (≈ 31.3 µM); in the test on Escherichia coli, 6.2 µg/mL (≈ 15.5 µM); against Klebsiella aerogenes it was 6.2 µg/mL (≈ 15.5 µM); in the test on Acinetobacter it was 50 µg/mL (≈ 125 µM); with Pseudomonas aeruginosa [2], 50 µg/mL (≈ 125 µM); against Streptococcus pyogenes, 25 µg/mL (≈ 62.6 µM). Moreover, the MIC was determined as 12.5 µg/mL (≈ 31.3 µM) against Staphylococcus aureus [3]; 3.1 µg/mL (≈ 7.76 µM) in the test on Klebsiella pneumoniae; 50 µg/mL (≈ 125 µM) in the test with Enterococcus faecium; 12.5 µg/mL (≈ 31.3 µM) against Staphylococcus aureus [4]; 50 µg/mL (≈ 125 µM) against Pseudomonas aeruginosa [5].
`CN1CCN(c2cc3c(cc2F)c(=O)c(C(=O)O)cn3-c2ccc(F)cc2F)CC1`: the MIC turned out to be 0.39 µg/mL (≈ 0.934 µM) in test [1]; 0.2 µg/mL (≈ 0.479 µM) in the test with Escherichia coli; 0.39 µg/mL (≈ 0.934 µM) against Klebsiella aerogenes; 0.1 µg/mL (≈ 0.24 µM) against Acinetobacter; 1.56 µg/mL (≈ 3.74 µM) in the test on Pseudomonas aeruginosa [2]; 0.78 µg/mL (≈ 1.87 µM) against Streptococcus pyogenes. For the same molecule, the MIC against Staphylococcus aureus [3] amounted to 0.1 µg/mL (≈ 0.24 µM); in the test on Klebsiella pneumoniae it was 0.1 µg/mL (≈ 0.24 µM); against Enterococcus faecium, 0.78 µg/mL (≈ 1.87 µM); with Staphylococcus aureus [4], 0.1 µg/mL (≈ 0.24 µM); against Pseudomonas aeruginosa [5] it was 1.56 µg/mL (≈ 3.74 µM).
Take `O=C(O)c1cn(-c2ccc(F)cc2)c2cc(N3CCCNCC3)c(F)cc2c1=O`: the MIC in [1] was 1.56 µg/mL (≈ 3.91 µM); in the test with Escherichia coli, 0.2 µg/mL (≈ 0.501 µM); in the test with Klebsiella aerogenes, 0.39 µg/mL (≈ 0.976 µM); in the test with Acinetobacter it was 1.56 µg/mL (≈ 3.91 µM); in the test with Pseudomonas aeruginosa [2] it was 3.1 µg/mL (≈ 7.76 µM); with Streptococcus pyogenes, 6.2 µg/mL (≈ 15.5 µM). Besides, the MIC in the test with Staphylococcus aureus [3] came to 0.78 µg/mL (≈ 1.95 µM); in the test on Klebsiella pneumoniae, 0.1 µg/mL (≈ 0.25 µM); against Enterococcus faecium, 12.5 µg/mL (≈ 31.3 µM); against Staphylococcus aureus [4] it was 0.78 µg/mL (≈ 1.95 µM); with Pseudomonas aeruginosa [5], 1.56 µg/mL (≈ 3.91 µM).
